Our source for the IC50 values is ChEMBL document CHEMBL4052605, “Lissoclibadin 1, a Polysulfur Aromatic Alkaloid from the Indonesian Ascidian Lissoclinum cf. badium, Induces Caspase-Dependent Apoptosis in Human Colon Cancer Cells and Suppresses Tumor Growth in Nude Mice” (J Nat Prod, 2017).

Structures are written as SMILES.

Assay type in all cases: functional, cell-based
One experiment deals with HCT-15. As to the kind of experiment: Antiproliferative activity against human HCT15 cells after 24 hrs by WST-1 assay. The following applies: HCT-15, 24 h. In a few lines:
(§1)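 WST-1 viability assay. Cells seeded at 5 × 10^3 per well and grown 24 h, then given lissoclibadins at 0.1−40 μM (etoposide 1.0−100 μM) in triplicate for 24 h. WST-1 added and absorbance read 4 h later at 450 nm, background subtracted at 650 nm. Viability expressed as % of control; IC50 taken as 50% inhibition of viability. Three experiments, mean ± SD.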
In general terms: Tetrazolium dyes change colour on reduction, which living cells bring about.

Another experiment concerns HeLa S3. As to the kind of experiment: Antiproliferative activity against human HeLaS3 cells after 24 hrs by WST-1 assay. The following applies: HeLa S3, 24 h. In a few lines:
as §1

The next experiment has as its system NCI-H28. Kind of experiment: Antiproliferative activity against human NCI-H28 cells after 24 hrs by WST-1 assay. The conditions noted are these: NCI-H28, 24 h. The procedure, abridged: as §1
Another experiment concerns MCF7. As to the kind of experiment: Antiproliferative activity against human MCF7 cells after 24 hrs by WST-1 assay. The following applies: MCF7, 24 h. In a few lines:
as §1

As for `COc1c(OC)c2c(c(CCN(C)C)c1SC)Sc1c(OC)c(OC)c(SC)c(CCN(C)C)c1S2` [LISSOCLIBADIN 3], the IC50 (in general, the midpoint of a concentration-inhibition curve) in the experiment on HCT-15 is 13.2 µM; in the experiment on HeLa S3 it was 16 µM.

Turning to `COc1c(OC)c2c(c(CCN(C)C)c1SC)SSc1c(CCN(C)C)c(SC)c(OC)c(OC)c1SSc1c(OC)c(OC)c(SC)c(CCN(C)C)c1SSc1c(CCN(C)C)c(SC)c(OC)c(OC)c1SS2`, the IC50 in the experiment with NCI-H28 was determined as 7.1 µM; with HCT-15, 4.9 µM; in the experiment with MCF7 it was 11.8 µM; in the experiment with HeLa S3, 6.3 µM.
